Test results taken from ChEMBL document CHEMBL1765003, “Discovery of (1S,2R,3R)-2,3-dimethyl-2-phenyl-1-sulfamidocyclopropanecarboxylates: novel and highly selective aggrecanase inhibitors” (J Med Chem, 2011).

Legend:
[1] = Volume of distribution at steady state in Sprague-Dawley rat at 1 mg/kg, iv; format: ADME, organism-based; parameters: dose 1 mg/kg, route intravenous; settings: in vivo, read-out: Vdss
In short: (§1)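 Intravenous dose of 1 mg/kg. Blood sampled at 0.50, 1, 2, 4, 8 and 24 h. Plasma obtained by centrifugation at 10 000 rpm for 5 min and kept at −20 °C until analysis.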

Cytochrome P450 3A4 = Cytochrome P450 3A4 (Homo sapiens, UniProt P08684); test: Inhibition of CYP3A4 at up to 50 uM; format: ADME
[2] = Half life in Sprague-Dawley rat at 10 mg/kg, po; format: ADME, organism-based; parameters: dose 10 mg/kg, route oral; settings: in vivo
Stromelysin-1 = Stromelysin-1 (Homo sapiens, UniProt P08254); test: Inhibition of human recombinant MMP3 after 60 mins by fluorescence plate reader
In short: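 rh-MMP-3 at 40 ng/mL with 10 μM MOCAc-Arg-Pro-Lys-Pro-Val-Glu-Nva-Trp-Arg-Lys(Dnp)-NH₂, in Tris-HCl pH 7.5/NaCl/CaCl₂/Brij-35 buffer. Inhibitor preincubated for 15 min at 25 °C. Fluorescence (ex 325/em 405 nm) read at 60 min. IC50 from three central linear points; at least two determinations averaged.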

[3] = target: T1, A disintegrin and metalloproteinase with thrombospondin motifs 5 (Homo sapiens, UniProt Q9UNA0); test: Inhibition of human recombinant aggrecanase 2 after 150 mins by fluorescence plate reader
T1 sequence (Q9UNA0 whole entry): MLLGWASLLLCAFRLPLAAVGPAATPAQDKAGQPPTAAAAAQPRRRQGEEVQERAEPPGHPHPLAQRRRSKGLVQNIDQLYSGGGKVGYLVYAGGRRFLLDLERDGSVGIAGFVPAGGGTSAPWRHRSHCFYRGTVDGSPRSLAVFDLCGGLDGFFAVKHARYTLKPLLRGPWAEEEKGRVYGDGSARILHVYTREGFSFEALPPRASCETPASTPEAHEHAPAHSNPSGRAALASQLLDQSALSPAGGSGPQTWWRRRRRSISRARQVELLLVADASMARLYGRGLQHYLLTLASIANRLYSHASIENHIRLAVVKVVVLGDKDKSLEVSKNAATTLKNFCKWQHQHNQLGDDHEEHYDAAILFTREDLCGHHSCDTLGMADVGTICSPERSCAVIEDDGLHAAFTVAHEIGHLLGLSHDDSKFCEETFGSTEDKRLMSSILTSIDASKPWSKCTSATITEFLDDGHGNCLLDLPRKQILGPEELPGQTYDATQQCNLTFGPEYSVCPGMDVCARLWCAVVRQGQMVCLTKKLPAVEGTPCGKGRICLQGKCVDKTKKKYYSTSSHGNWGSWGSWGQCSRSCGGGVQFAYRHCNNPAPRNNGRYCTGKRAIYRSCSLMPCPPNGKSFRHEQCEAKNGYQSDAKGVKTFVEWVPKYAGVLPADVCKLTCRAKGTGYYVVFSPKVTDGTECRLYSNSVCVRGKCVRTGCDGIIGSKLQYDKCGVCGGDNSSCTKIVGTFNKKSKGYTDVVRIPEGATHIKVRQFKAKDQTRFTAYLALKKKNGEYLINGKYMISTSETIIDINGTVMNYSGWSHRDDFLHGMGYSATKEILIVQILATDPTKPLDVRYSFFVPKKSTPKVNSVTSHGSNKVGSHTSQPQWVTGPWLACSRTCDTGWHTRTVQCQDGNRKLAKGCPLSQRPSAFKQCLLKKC

[4] = Clearance in Sprague-Dawley rat at 1 mg/kg, iv; format: ADME, organism-based; parameters: dose 1 mg/kg, route intravenous; settings: in vivo; in short: as §1
Cytochrome P450 1A2 = target: T2, Cytochrome P450 1A2 (Homo sapiens, UniProt P05177); test: Inhibition of CYP1A2 at up to 50 uM; format: ADME
T2 sequence (P05177 whole entry): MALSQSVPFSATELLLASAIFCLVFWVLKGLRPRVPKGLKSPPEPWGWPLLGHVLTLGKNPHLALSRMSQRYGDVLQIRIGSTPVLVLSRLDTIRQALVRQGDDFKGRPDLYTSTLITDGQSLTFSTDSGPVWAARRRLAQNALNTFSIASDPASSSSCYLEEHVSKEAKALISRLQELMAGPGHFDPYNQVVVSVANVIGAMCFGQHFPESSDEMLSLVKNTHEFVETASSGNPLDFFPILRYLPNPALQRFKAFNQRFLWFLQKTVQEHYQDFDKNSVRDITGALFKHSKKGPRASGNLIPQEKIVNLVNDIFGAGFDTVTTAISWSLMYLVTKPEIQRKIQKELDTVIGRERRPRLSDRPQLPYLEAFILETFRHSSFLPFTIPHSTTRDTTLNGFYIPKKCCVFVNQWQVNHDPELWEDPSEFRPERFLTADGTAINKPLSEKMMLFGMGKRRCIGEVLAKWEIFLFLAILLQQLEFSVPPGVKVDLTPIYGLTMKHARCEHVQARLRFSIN

[5] = target: T3, A disintegrin and metalloproteinase with thrombospondin motifs 4 (Homo sapiens, UniProt O75173); test: Inhibition of human recombinant aggrecanase 1 after 150 mins by fluorescence plate reader
T3 sequence (O75173 whole entry): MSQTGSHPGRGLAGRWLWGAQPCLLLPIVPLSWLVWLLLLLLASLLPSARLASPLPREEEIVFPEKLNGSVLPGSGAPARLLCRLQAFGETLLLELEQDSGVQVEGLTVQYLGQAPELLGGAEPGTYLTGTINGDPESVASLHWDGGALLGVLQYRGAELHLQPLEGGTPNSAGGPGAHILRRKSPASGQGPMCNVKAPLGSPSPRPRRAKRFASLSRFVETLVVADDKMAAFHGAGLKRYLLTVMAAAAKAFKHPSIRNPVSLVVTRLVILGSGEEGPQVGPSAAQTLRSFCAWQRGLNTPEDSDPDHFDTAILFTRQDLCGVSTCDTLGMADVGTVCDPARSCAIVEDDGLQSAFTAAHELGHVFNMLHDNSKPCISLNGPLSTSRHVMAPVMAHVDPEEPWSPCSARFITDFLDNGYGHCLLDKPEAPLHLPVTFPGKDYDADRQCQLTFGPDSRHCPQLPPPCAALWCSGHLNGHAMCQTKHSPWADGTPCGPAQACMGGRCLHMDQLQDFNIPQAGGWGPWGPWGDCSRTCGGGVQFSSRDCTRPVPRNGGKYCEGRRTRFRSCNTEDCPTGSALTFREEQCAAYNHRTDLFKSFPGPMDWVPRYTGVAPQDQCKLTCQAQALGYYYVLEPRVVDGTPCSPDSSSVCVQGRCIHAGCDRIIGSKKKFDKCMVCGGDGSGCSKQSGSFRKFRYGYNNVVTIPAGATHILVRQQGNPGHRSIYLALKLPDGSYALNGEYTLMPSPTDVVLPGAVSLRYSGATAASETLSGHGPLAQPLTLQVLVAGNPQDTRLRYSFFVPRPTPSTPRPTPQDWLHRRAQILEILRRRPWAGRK

Sequence of Stromelysin-1 (P08254 whole entry): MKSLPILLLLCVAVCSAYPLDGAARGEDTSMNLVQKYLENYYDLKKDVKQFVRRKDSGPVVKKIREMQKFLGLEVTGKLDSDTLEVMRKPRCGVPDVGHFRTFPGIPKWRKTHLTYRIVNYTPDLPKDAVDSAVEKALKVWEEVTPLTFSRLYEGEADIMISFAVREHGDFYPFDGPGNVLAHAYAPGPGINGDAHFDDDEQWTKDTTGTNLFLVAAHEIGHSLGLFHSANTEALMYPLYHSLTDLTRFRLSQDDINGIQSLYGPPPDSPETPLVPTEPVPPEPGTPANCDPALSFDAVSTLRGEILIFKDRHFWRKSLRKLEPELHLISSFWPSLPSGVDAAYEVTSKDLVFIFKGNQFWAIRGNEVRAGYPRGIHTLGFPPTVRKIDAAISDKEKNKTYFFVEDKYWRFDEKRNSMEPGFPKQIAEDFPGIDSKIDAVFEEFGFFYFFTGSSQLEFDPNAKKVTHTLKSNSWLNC
Sequence of Cytochrome P450 3A4 (P08684 whole entry): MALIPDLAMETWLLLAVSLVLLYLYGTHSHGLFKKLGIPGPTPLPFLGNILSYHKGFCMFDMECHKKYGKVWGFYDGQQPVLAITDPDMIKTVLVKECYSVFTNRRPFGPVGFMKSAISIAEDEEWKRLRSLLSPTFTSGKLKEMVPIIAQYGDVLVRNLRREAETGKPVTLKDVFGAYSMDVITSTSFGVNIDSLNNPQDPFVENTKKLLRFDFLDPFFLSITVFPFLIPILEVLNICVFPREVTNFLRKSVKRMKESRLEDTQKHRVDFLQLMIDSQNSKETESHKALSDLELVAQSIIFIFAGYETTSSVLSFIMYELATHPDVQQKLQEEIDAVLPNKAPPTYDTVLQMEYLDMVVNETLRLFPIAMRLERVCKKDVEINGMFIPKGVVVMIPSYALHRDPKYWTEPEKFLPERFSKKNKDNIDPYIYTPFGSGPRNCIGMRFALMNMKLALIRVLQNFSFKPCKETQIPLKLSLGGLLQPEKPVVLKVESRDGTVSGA

- Vd [1]: 0.25 L/kg
- inhibition (INH) (Cytochrome P450 3A4): Not Active
- half-life [2]: 4 h
- IC50 (Stromelysin-1): 9.6 µM
- IC50 [3]: 0.0084 µM
- clearance [4]: 1 mL/min/kg
- inhibition (INH) (Cytochrome P450 1A2): Not Active
- IC50 [5]: 0.023 µM
Structure (SMILES): C[C@@H]1[C@](C)(c2ccccc2)[C@]1(NS(=O)(=O)N1CCc2c(nc3cc(F)ccn23)C1)C(=O)O
